Compound activity as filed in PubChem.
Rows were chosen to be rich in hits. Some 3.4% of all compounds tested hit in one or more screens of this group.
TMEM16A act = TMEM16A chloride channel activators or potentiators, primary screen, cell-based, HTS; Anoctamin-1 (Mus musculus), Q8BHY3; HEK293 TMEM16A/YFP-H148Q/I152L, iodide quench fluorescence; stronger effect = lower value; B-score at 10 µM; 0.3% of 340,000 active;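 active = fluorescence-ratio B-score plate-corrected deviation score at least 3 library SD below zero, with starting fluorescence score within 5 deviations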;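 also: channel opened by trigger with iodide after compound preincubation; score built on the fluorescence ratio of max minus min over baseline; more negative score means more quench and so TMEM16A activation or potentiation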
CHT block = inhibitors of human choline transporter CHT. High affinity choline transporter 1 (Homo sapiens), Q9GZV3. CHT-expressing cells, membrane potential dye, choline response; stronger effect = lower value. B-score at 10 µM. 0.86% of 310,000 active. AID 488975, 2010;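 active = B-score over 3 SD under the library average, and starting fluorescence ratio not unusually high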;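 also: choline stimulus applied at its EC90 after an EC20 pre-addition; B-score computed on integrated fluorescence ratio after choline addition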
Target sequence (Q9GZV3 whole entry, looked up): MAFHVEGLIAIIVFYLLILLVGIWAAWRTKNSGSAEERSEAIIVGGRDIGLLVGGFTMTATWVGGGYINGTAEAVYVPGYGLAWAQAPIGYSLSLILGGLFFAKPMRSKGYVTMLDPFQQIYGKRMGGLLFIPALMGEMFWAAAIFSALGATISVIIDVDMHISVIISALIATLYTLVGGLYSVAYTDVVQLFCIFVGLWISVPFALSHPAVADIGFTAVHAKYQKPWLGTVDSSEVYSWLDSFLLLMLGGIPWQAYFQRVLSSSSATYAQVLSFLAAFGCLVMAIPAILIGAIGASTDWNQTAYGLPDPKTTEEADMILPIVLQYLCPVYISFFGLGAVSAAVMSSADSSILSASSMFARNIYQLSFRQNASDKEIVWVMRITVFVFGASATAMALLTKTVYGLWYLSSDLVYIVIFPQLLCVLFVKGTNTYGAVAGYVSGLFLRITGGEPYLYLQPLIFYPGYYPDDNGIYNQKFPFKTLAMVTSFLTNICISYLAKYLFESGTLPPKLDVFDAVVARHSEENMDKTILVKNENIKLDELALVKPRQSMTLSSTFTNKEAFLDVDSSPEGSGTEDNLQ
ANO1 block = TMEM16A chloride channel inhibitors, primary screen, cell-based, HTS; AID 588511, 2011; Anoctamin-1 (Mus musculus), Q8BHY3; 1.2% of 310,000 active; HEK293 TMEM16A/YFP iodide influx fluorescence, ionomycin; normalized B-score (activity score, 25-100; higher = stronger inhibition) at 10 µM;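 active = ratio plate-corrected score three or more library SD toward inhibition, starting fluorescence score within five deviations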;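 also: score derived from kinetic fluorescence span divided by baseline fluorescence per well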
CHT PAM = CHT positive allosteric modulators, primary screen, cell-based, membrane potential dye, choline EC20; B-score at 10 µM; High affinity choline transporter 1 (Homo sapiens), Q9GZV3; CHT-expressing cells; stronger effect = higher value; LV-AA mutant CHT in HEK293 cells; 0.49% of 310,000 active;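 active = initial fluorescence not abnormally high and integrated response B-score, plate-corrected, over 3 SD above library mean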
IMP-1 inh = IMP-1 metallo-beta-lactamase inhibitors, primary screen, biochemical, epi-absorbance readout, Pseudomonas aeruginosa enzyme; purified IMP-1, nitrocefin hydrolysis, epi-absorbance fluorescence; inhibition, % at 5.6 µM; 0.45% of 290,000 active;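 active = inhibition above the mean plus 3 SD of all compounds in the same screening run, cut at about 4.5% in these data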;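 also: 0% = IMP-1 with DMSO and 100% = DMSO wells lacking enzyme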
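Assay system: purified recombinant IMP-1 beta-lactamase. Input: IMP-1 0.2 nM before substrate addition. Buffer or medium: Zinc- and detergent-supplemented HEPES buffer, pH 7.1. Schedule: 25 °C, 15 min preincubation, 25 min reaction. Signal: Epi-absorbance fluorescence, 480 nm excitation, 530 nm emission. Evaluation: percent inhibition from optical density relative to buffer-blank wells.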
VIM-2 inhibitor = VIM-2 metallo-beta-lactamase inhibitors, primary screen, biochemical, epi-absorbance readout, Pseudomonas aeruginosa enzyme | inhibition, % at 5.6 µM | purified VIM-2, nitrocefin hydrolysis, epi-absorbance fluorescence | 0.89% of 290,000 active;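 active = inhibition above the mean of all tested compounds plus 3 SD, cutoff set per screening run, cut at about 7.5% in these data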;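 also: red hydrolysis product quenches plate fluorescence so inhibitors raise well fluorescence; 0% = enzyme with DMSO and 100% = DMSO without enzyme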
CHT act confirm = CHT activators, confirmation, cell-based, membrane potential dye, duplicate. shares compounds with CHT PAM. CHT-expressing cells, membrane potential dye fluorescence (FDSS); % of choline EC20–EC90 response window; HEK293 expressing CHT LV-AA mutant; choline added at its EC20. activation, % at 10 µM. 91% of 2,500 active;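 active = primary screen active, with duplicate mean activation above negative control mean plus 3 SD, cut at about 11% in these data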
HEK293 MP dye = membrane potential response in parental HEK293 cells, counter-screen for CHT activator project, cell-based, membrane potential dye. shares compounds with CHT PAM. 62% of 2,500 active. AID 623908, 2012. membrane potential dye fluorescence (FDSS); measured after EC20 choline addition. ratio readout change at 10 µM, hits read low;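 active = duplicate-averaged ratio beyond 3 SD from buffer wells, up or down, though filed actives are nearly all decreases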
* hit, by the source's call; i = inactive; . = not tested or not shown.

SMILES	TMEM16A act	CHT block	ANO1 block	CHT PAM	IMP-1 inh	VIM-2 inhibitor	CHT act confirm	HEK293 MP dye
CCOC(=O)Cn1nc(C)c(NC(=O)c2ccc(Cl)c([N+](=O)[O-])c2)c1C	i	i	i	i	-2.7	-1.7	.	.
CN1CCN(NC(=O)c2cc(-c3ccc(Cl)s3)nc3ccccc23)CC1	i	i	i	i	-0.4	1.8	6.7	-36.5*
O=C1c2ccccc2C(=O)N1CCCCSc1nc2ccccc2c(=O)n1CCCN1CCOCC1	i	i	i	i	-3.4	4.8	34.9*	i
CCOc1ccccc1OCCCCCc1c(C)n[nH]c1C	i	i	i	i	-4.2	-4.7	.	.
CCOc1ccc(N(C)S(=O)(=O)c2ccc3[nH]cc(C(=O)NCC(OC)OC)c(=O)c3c2)cc1	i	i	i	i	-3.3	-1.8	21.0*	i
Cc1cccc2c(=O)cc(C)n(CC(=O)N3CCCCC3)c12	i	i	i	7.58*	-2.4	-1.0	61.6*	-70.2*
Cc1cc(C)n2c(Br)c(CN3CCCC(C)C3)nc2n1 (configuration not stated)	i	i	i	6.55*	-3.4	-2.2	28.8*	-51*
COc1ccccc1NC(=O)C(C)OC(=O)C1CC(=O)N(c2ccc3c(c2)OCCO3)C1 (configuration not stated)	i	i	i	i	-3.5	0.8	.	.
CCOC(=O)/C(C#N)=C/c1c(N2CCN(CC)CC2)nc2c(C)cccn2c1=O	i	i	i	i	0.6	2.9	52.2*	-50.4*
CC(=O)N1CCN(C2=Nc3cccc4cccc2c34)CC1	i	i	i	9.83*	-1.1	-1.9	51.7*	-76.5*
CN(C)CCCNc1c2c(nc3ccccc13)CCC2	i	i	i	i	-3.0	2.2	62.2*	-65.9*
O=C1NC(=O)C2(CCCCC2C2CCCCC2)N1 (configuration not stated)	i	.	.	.	.	.	.	.
O=C(NCc1ccco1)c1cnn2c1NC(c1ccccc1)CC2C(F)(F)F (configuration not stated)	i	i	i	i	-1.6	-2.7	.	.
Cc1cc(OCC(=O)NC2CC(C)(C)NC(C)(C)C2)c2c(C)cc(=O)oc2c1	i	i	i	i	-1.5	6.0	65.5*	-45*
Cc1ccc(C(=O)N/N=C\c2ccccn2)cn1	i	i	i	i	-4.8	-6.0	39.8*	-37.7*
CN(Cc1cccnc1)C(=O)c1cc(COc2ccc3c(c2)CCCC3)on1	i	i	i	i	-1.2	0.5	1.7	i
CC(CCc1ccccc1)NCc1cccc2ccccc12 (configuration not stated)	i	i	i	i	-3.3	-0.4	.	.
COc1ccccc1NS(=O)(=O)c1cc(NC(=O)C2CCCO2)ccc1C (configuration not stated)	i	.	.	.	.	.	.	.
COc1ccc(C(=O)NC(C)c2ccncc2)cc1S(=O)(=O)N(C)Cc1ccccc1 (configuration not stated)	i	.	.	.	.	.	.	.
CC[n+]1c(C)sc2cc(C)ccc21	i	i	i	i	-2.4	-1.6	67.5*	-58*
Cc1cc(C)c2c(n1)nn1c(NCCOCCO)cc(C)nc21	i	i	i	8.53*	-0.3	5.7	74.9*	-62.5*
CCOC(=O)c1ncccc1NC(=O)CC(=O)Nc1cccnc1C(=O)OCC	i	i	i	i	.	.	31.8*	-35.9*
O=C(c1ccc2c(c1)OCO2)C1CCCN(Cc2ccccc2OC(F)F)C1 (configuration not stated)	i	i	i	i	0.2	-2.0	.	.
CC[n+]1c(/C=C/Nc2ccccc2)sc2ccccc21	i	i	i	i	-1.1	-0.7	46.1*	-50.8*
CN1CCN(C(=O)c2cc(=O)c3cc(Cl)cc(Cl)c3o2)CC1	i	i	i	i	-0.9	1.2	42.9*	-42.4*
SMILES	TMEM16A act	CHT block	ANO1 block	CHT PAM	IMP-1 inh	VIM-2 inhibitor	CHT act confirm	HEK293 MP dye
Cc1cc(=O)oc2cc(OCCCC[n+]3ccccc3)ccc12	i	i	i	i	-2.2	5.6	62.2*	-38.4*
O=C(CN1CCN(Cc2ccccc2)CC1)Nc1cccc(Cl)c1	i	i	i	i	-2.6	-3.2	.	.
COc1cc(-c2nc3cccc(C)n3c2NCC2CCCO2)ccc1O (configuration not stated)	i	i	i	6.74*	-3.2	-4.9	35.9*	-40.4*
C=CCOc1ccc(Br)cc1CNCCCN1CCOCC1	i	i	i	i	-1.6	1.2	29.0*	i
O=C(C[C@@H]1C/C=C\C[C@@H](Cc2ccc(F)cc2)C(=O)OCCNC1=O)N[C@H](CO)Cc1ccccc1	i	.	.	.	.	.	.	.
CC(C)(C)C(=O)Nc1sc2c(c1C#N)CCN(Cc1ccccc1)C2	i	i	i	i	-0.8	-0.3	.	.
COC(=O)c1c(NC(NC(=O)c2ccccc2)(C(F)(F)F)C(F)(F)F)sc2c1CCN(C)C2	i	i	i	7.19*	-0.3	-2.4	69.5*	-58.6*
CCC1=C(OC(=O)N(CC)CC)N2C(=O)OC(=NCC3CC3)[C@]2(Cc2ccccc2)[C@H]2C1=CC[C@H]1C(=O)N(C)C(=O)[C@H]12	i	i	i	7.16*	.	.	39.8*	i
CC1(C2CC2)NC(=O)N(CC(=O)N2CCN(c3ccccc3Cl)CC2)C1=O (configuration not stated)	i	.	.	.	.	.	.	.
COc1ccc(-n2c(O)cnc2Nc2nc(C)cc(C)n2)cc1OC	i	i	i	7.17*	-3.8	-2.8	27.8*	-47.6*
